TRPML3 ag: human TRPML3 channel agonists, primary screen, cell-based, HEK293 TRPML3-YFP, Fluo-8 calcium fluorescence, 3 µM; Mucolipin-3 (Homo sapiens), Q8TDD5; AID 1448, 2008; hit rate 0.29% among 220,000; activation, % at 3 µM; 100% = the carbachol control signal;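 active = activation above its plate's cutoff, the mean activation of the plate's test wells plus 3 SD, cut at about 12% in these data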
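system = HEK293 cells stably carrying human TRPML3-YFP | doses = one concentration, 3 µM nominal, 0.3% DMSO | timing = dye loading 1 h 37 °C then 30 min ambient, 125 s read | detection = Fluo-8 calcium dye fluorescence, ex 470-495, em 515-575 nm | benchmarks = high control carbachol 87 µM, low control DMSO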
OXTR potentiate: human OXTR potentiators, primary screen, fluorescence, CHO-OTR cells, Fluo-8 calcium; activation, % at 3 µM; Fluo-8 calcium fluorescence, potentiator mode; 0% = oxytocin EC15, 100% = EC100; hit rate 0.061% among 320,000;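 active = activation above that plate's cutoff, the mean activation of tested compounds plus 3 SD, cut at about 6.6% in these data, passing the limit was not always enough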
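Replication – single well per compound, singlicate · Assay system – CHO cell line stably expressing human OTR · Timing – 6 min pre-incubation, 100 s read · Measure – normalized max/min fluorescence ratio, % activation · Doses – 3.0 µM, one dose · Detection – Fluo-8 calcium dye fluorescence · Probe or stimulus – oxytocin near EC15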
V1R ag counter: agonists of human V1a receptor, primary screen, counter-screen for OXTR agonist project, fluorescence, CHO-V1R cells | Fluo-8 calcium fluorescence, agonist mode; 0% DMSO, 100% 3 nM vasopressin | activation, % at 3 µM | hit rate 0.25% among 320,000;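 active = activation above the mean activation of all tested compounds plus 3 SD, per screening run, cut at about 20% in these data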;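 note: signal is peak over basal fluorescence ratio across a 100 second FLIPR read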
Target sequence (P37288 whole entry, looked up): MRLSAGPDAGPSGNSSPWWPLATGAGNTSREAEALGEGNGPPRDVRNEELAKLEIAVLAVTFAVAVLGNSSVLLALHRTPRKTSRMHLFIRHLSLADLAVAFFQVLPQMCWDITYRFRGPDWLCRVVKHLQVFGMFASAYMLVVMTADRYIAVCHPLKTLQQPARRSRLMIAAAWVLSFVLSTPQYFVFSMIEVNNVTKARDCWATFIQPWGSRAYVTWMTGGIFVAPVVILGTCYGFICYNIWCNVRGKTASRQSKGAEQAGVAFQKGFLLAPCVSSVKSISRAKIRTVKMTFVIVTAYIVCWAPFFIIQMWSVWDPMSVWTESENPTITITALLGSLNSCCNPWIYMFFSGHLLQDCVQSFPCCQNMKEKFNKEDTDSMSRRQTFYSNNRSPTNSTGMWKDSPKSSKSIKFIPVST
zfTRPN1 agonist: zebrafish TRPN1 channel agonists, primary screen, cell-based, HEK293, calcium fluorescence. transient receptor potential cation channel N1 (TRPN1/NompC), Danio rerio. HEK293 zebrafish TRPN1-YFP, Fluo-8 calcium fluorescence; 100% = response to 87 µM carbachol. activation, % at 3 µM. hit rate 0.18% among 220,000. AID 1424, 2008;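 active = activation above its plate's cutoff, the mean activation of test wells on that plate plus 3 SD, cut at about 19% in these data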
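System: zebrafish TRPN1-YFP in HEK293 cells / Dosing: 3 µM single point / Timing: dye loading 1 h at 37 °C, then 30 min room temperature / Signal: Fluo-8 calcium fluorescence, excitation 470-495 nm, emission 515-575 nm / Read-out basis: percent activation from peak over basal fluorescence ratio, control-normalized / Control set: high carbachol 87 µM, low DMSO alone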
OXTR ag: human OXTR agonists, primary screen, fluorescence, CHO-OTR cells, Fluo-8 calcium; Oxytocin receptor (Homo sapiens), P30559; Fluo-8 calcium fluorescence; normalized: DMSO 0%, oxytocin 100%; activation, % at 3 µM; hit rate 0.32% among 320,000;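 active = activation above the mean of all tested compounds plus 3 SD, cutoff set per screening run, cut at about 20% in these data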;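 note: peak over basal fluorescence ratio from a 100 s FLIPR kinetic read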
Large screens that a line does not name were inactive. Shown are actives, neighbours in structure and some others; about 0.55% of the full set was active somewhere.

Cc1cccc(C)c1NC(=O)COC(=O)c1ccc2c(c1)OCO2	none
COc1ccc(C(=O)NNC(=S)NC(=O)C(C)(C)C)cc1	TRPML3 ag 17, V1R ag counter 81, zfTRPN1 agonist 41, OXTR ag 78
CCCN1C(=O)/C(=C/c2ccc(OCC(=O)OCC)cc2)NC1=S	none (no result: OXTR potentiate, V1R ag counter, OXTR ag)
CN(C)/C=C1\C=C2C(=O)c3ccccc3N2C1=O	TRPML3 ag 357, V1R ag counter 95, zfTRPN1 agonist 729, OXTR ag 436
S=C(N/N=C1\C2CN3CCN(C2)CC1(c1ccccc1)C3)Nc1ccccc1	none
CCCN1C(=O)/C(=C/c2ccc(N3CCCC3)c(C)c2)NC1=S	TRPML3 ag 52, V1R ag counter 113, zfTRPN1 agonist 85, OXTR ag 112
CN(C)c1ccc(/C=C(/C#N)C(=O)NCc2ccccc2)o1	TRPML3 ag 20, V1R ag counter 23, zfTRPN1 agonist 20, OXTR ag 20
CCOc1ccc(NC(=O)CN2C(=O)NC(C)(c3ccc(OC(F)F)cc3)C2=O)cc1 (configuration not stated)	V1R ag counter 43, OXTR ag 43 (no result: TRPML3 ag, zfTRPN1 agonist)
Cn1ccc2ccc(C3=CC(=O)C[C@H](c4ccc(F)cc4)C3)cc21	none (no result: TRPML3 ag, zfTRPN1 agonist)
CN1CCS/C1=C\C=C1/SC(=S)N(CC(=O)O)C1=O	zfTRPN1 agonist 30.8 (no result: OXTR potentiate, V1R ag counter, OXTR ag)
CCOc1ccc(NS(=O)(=O)c2ccc(C(=O)N3CCCC(C)C3)cc2)cc1 (configuration not stated)	V1R ag counter 39, OXTR ag 47 (no result: TRPML3 ag, zfTRPN1 agonist)
O=C(Nc1ccccc1C(=O)Nc1nnc(C(F)(F)F)s1)c1ccccc1Cl	TRPML3 ag 13, zfTRPN1 agonist 23
CCOC(=O)c1ccc2c(c1)N(CC)/C(=C\C=C1/SC(=S)N(CC)C1=O)N2CC	none (no result: OXTR potentiate, V1R ag counter, OXTR ag)
COc1ccc(CNc2nc3ccccc3n2C)c(OC)c1	none
O=C1Cc2cc(S(=O)(=O)N3CCNCC3)ccc2N1	none (no result: TRPML3 ag, zfTRPN1 agonist)
Cc1ccc(O)c(C(=O)c2cc(C#N)c(=O)n(-c3nccs3)c2)c1	TRPML3 ag 19, V1R ag counter 54, zfTRPN1 agonist 45, OXTR ag 66
CCCCn1c(=O)[nH]c2nc3cc(N)ccc3nc2c1=O	TRPML3 ag 30, V1R ag counter 30, zfTRPN1 agonist 42, OXTR ag 50
COc1ccc(S(=O)(=O)Nc2ccc(S(=O)(=O)N3CCCC3)cc2)cc1	none
Oc1ccc(Cl)cc1CNCc1ccc(Cl)cc1	none (no result: TRPML3 ag, zfTRPN1 agonist)
CCOC(=O)c1cccc(C2=CC(=O)C[C@H](c3ccc(OC)cc3)C2)c1	none (no result: TRPML3 ag, zfTRPN1 agonist)
CCC(CNC(=O)c1c(C)nn(-c2ccccc2)c1Cl)c1ccccc1 (configuration not stated)	none (no result: TRPML3 ag, zfTRPN1 agonist)
COc1ccc(C(=O)NNC(=S)NC(=O)c2cc(-c3ccccc3)nc3ccccc23)cc1	V1R ag counter 28, zfTRPN1 agonist 22, OXTR ag 35
O=C(COC(=O)c1cccc(F)c1)Nc1ccc2c(c1)OCCO2	none (no result: TRPML3 ag, zfTRPN1 agonist)
Cc1onc(-c2ccccc2)c1C(=O)NNC(=S)NC(=O)/C=C/c1ccccc1	V1R ag counter 46, OXTR ag 35
O=C(c1ccc(Cl)cc1)N(Cc1ccc(Br)cc1)N1C(=O)CCC1=O	none
NC(=O)C1CCN(C(=O)c2ccc3c(=O)n(Cc4ccco4)c(SCc4ccc([N+](=O)[O-])cc4)nc3c2)CC1	none (no result: TRPML3 ag, zfTRPN1 agonist)
CCOC(=O)c1c(NC(=O)CN2C(=O)NC(C)(c3ccc(OC(F)F)cc3)C2=O)sc(C)c1C (configuration not stated)	V1R ag counter 20, OXTR ag 27
COc1ccc(C2(c3ccc(OC)cc3)NC(=O)N(CC(=O)Nc3ccc(OC(F)F)cc3)C2=O)cc1	none (no result: TRPML3 ag, zfTRPN1 agonist)
CCOc1ccccc1N(CC(=O)N1CCOCC1)S(=O)(=O)c1ccccc1	TRPML3 ag 182
CN1/C(=C\C=C2/SC(=S)N(CC(=O)O)C2=O)C(C)(C)c2ccccc21	TRPML3 ag 12.1, V1R ag counter 148.2, zfTRPN1 agonist 41.4, OXTR ag 110.6
Cn1cccc1/C=N/n1c(-c2ccco2)n[nH]c1=S	none
COc1cccc(CN2CCN(Cc3cc4ccccc4[nH]3)CC2CCO)c1 (configuration not stated)	zfTRPN1 agonist 28
CC(=O)Nc1ccc(Sc2ncccc2C(=O)Nc2cc(Cl)cc(Cl)c2)cn1	none
CC(C)(C)C(=O)NC(=S)NNC(=O)c1sc2ccccc2c1Cl	TRPML3 ag 23, V1R ag counter 112, zfTRPN1 agonist 49, OXTR ag 99
COc1cc(OC)c(N2CC(C(=O)NCCC3=CCCCC3)CC2=O)cc1Cl (configuration not stated)	none (no result: TRPML3 ag, zfTRPN1 agonist)
CCOc1cc(/C=C2\SC(=S)N(NS(=O)(=O)c3ccc(C)cc3)C2=O)ccc1O	none (no result: TRPML3 ag, zfTRPN1 agonist)
CCN1CCN(CCCNC(=O)c2ccc(NC(=O)C3=C(C)OCCS3)cc2)CC1	none (no result: TRPML3 ag, zfTRPN1 agonist)
Cc1ccccc1C(=O)NNC(=S)NC(=O)c1ccc(Cl)cc1Cl	TRPML3 ag 57, V1R ag counter 85, zfTRPN1 agonist 72, OXTR ag 73
Cc1cc2nc3c(=O)n(CCc4ccccc4)c(=O)[nH]c3nc2cc1N	V1R ag counter 41, zfTRPN1 agonist 51, OXTR ag 64
Brc1ccc(C2=CC(c3cccs3)n3ncnc3N2)cc1 (configuration not stated)	V1R ag counter 75, OXTR ag 75
Cc1cc(Br)ccc1NC(=O)CN(C)C(=O)Cn1c(=O)cnc2ccccc21	none (no result: TRPML3 ag, zfTRPN1 agonist)
COCCn1nnnc1C(c1cccs1)N1CCN2CCCC2C1 (configuration not stated)	none
CCOC(=O)CN1C(=O)S/C(=C/C=C/c2ccc(N(C)C)cc2)C1=O	V1R ag counter 28, OXTR ag 26
COc1ccccc1N=C1NC(=O)/C(=C/c2ccc(N(C)C)cc2)S1	V1R ag counter 24.5, OXTR ag 24.7 (no result: TRPML3 ag, zfTRPN1 agonist)
COCCCn1c(=NC(=O)c2ccccc2)c(C#N)cc2c(=O)n3cccc(C)c3nc21	TRPML3 ag 25, zfTRPN1 agonist 37
Cc1cc(/C=C2\NC(=S)N(C)C2=O)ccc1N1CCCC1	TRPML3 ag 12, V1R ag counter 79, zfTRPN1 agonist 32, OXTR ag 69
N#C/C(=N\Nc1ccccc1)C(N)=S	none
CCCn1c(=O)c(C(=O)NNC(=O)c2ccccc2Cl)c(O)c2ccccc21	V1R ag counter 30, OXTR ag 40 (no result: TRPML3 ag, zfTRPN1 agonist)
CN1CCC/C1=C/C=C1\SC(=S)NC1=O	V1R ag counter 24.1, OXTR ag 45.7
CC(C)CN(Cc1cc(=O)oc2cc(-c3ccccc3)c(O)cc12)CC(C)C	none
CCCCCCn1c(=O)[nH]c2nc3cc(N)c(C)cc3nc2c1=O	TRPML3 ag 15, zfTRPN1 agonist 42 (no result: OXTR potentiate, V1R ag counter, OXTR ag)
Cc1ccc(NS(=O)(=O)c2ccc(C(=O)N3CC(C)CC(C)C3)cc2)cc1 (configuration not stated)	V1R ag counter 42.9, OXTR ag 69.4 (no result: TRPML3 ag, zfTRPN1 agonist)
Fc1ccc(-[n+]2nc(Nc3ccccc3)sc2-c2c(Cl)cccc2Cl)cc1	V1R ag counter 25, OXTR ag 23 (no result: TRPML3 ag, zfTRPN1 agonist)
CN(C)S(=O)(=O)N1C(=O)c2ccccc2C1=O	none
Cc1ccc(S(=O)(=O)N2CCOCC2)cc1NC(=O)COC(=O)/C=C/c1ccc(F)cc1	none (no result: TRPML3 ag, zfTRPN1 agonist)

Compound activity deposited in PubChem by The Scripps Research Institute Molecular Screening Center.
